Converted amounts (≈) assume the structure as drawn.
System: Escherichia coli
Experiment: Antimicrobial activity against Escherichia coli ATCC 25922
Format: functional
Summary of the method: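 Broth microdilution in trypticase soy broth; 2-fold serial dilutions giving final 512 to 1 µg/mL. Inoculum E. coli ATCC 25922 in TSB, final […] as printed. Incubated 37 °C for 24 h in plate reader, OD600 read every 20 min. MIC taken as lowest concentration preventing growth at 24 h.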

| Structure (SMILES) | MIC [µg/mL] |
| --- | --- |
| CC(=O)N(CCC(=O)N(CCN)CCC(=O)N(CCN)CCC(=O)N(CCC(=O)N(CCN)CCC(=O)N(CCN)CCC(=O)N[C@@H](CCCCN)C(N)=O)CC(C)C)CC(C)C | > 512 |
| CC(=O)N(CCC(=O)N(CCCN(C)C)CCC(=O)N(CCC(=O)N(CCC(=O)N(CCCN(C)C)CCC(=O)N(CCC(=O)N(CCC(=O)N(CCCN(C)C)CCC(=O)N(CCC(=O)N[C@@H](CCCCN)C(N)=O)CC(C)C)Cc1ccccc1)CC(C)C)Cc1ccccc1)CC(C)C)Cc1ccccc1 | 128 (≈ 84.1 µM) |
| CC(=O)NCCC(=O)N(CCC(=O)N(CCN)CCC(=O)NCCC(=O)N(CCC(=O)N(CCN)CCC(=O)NCCC(=O)N(CCC(=O)N(CCN)CCC(=O)NCCC(=O)N(CCC(=O)N(CCN)CCC(=O)NCCC(=O)N(CCC(=O)N(CCN)CCC(=O)NCCC(=O)N(CCC(=O)N(CCN)CCC(=O)NCCC(=O)N(CCC(=O)N(CCN)CCC(=O)N[C@@H](CCCCN)C(N)=O)CC(C)C)CC(C)C)CC(C)C)CC(C)C)CC(C)C)CC(C)C)CC(C)C | 128 (≈ 53.9 µM) |
| CC(=O)N(CCC(=O)N(CCC(=O)N(CCN)CCC(=O)N(CCC(=O)N(CCC(=O)N(CCN)CCC(=O)N(CCC(=O)N(CCC(=O)N(CCN)CCC(=O)N(CCC(=O)N(CCC(=O)N(CCN)CCC(=O)N[C@@H](CCCCN)C(N)=O)CC(C)C)CC(C)C)CC(C)C)CC(C)C)CC(C)C)CC(C)C)CC(C)C)CC(C)C | 256 (≈ 154 µM) |
| CC(=O)NCCC(=O)N(CCC(=O)N(CCCN(C)C)CCC(=O)NCCC(=O)N(CCC(=O)N(CCCN(C)C)CCC(=O)NCCC(=O)N(CCC(=O)N(CCCN(C)C)CCC(=O)NCCC(=O)N(CCC(=O)N(CCCN(C)C)CCC(=O)NCCC(=O)N(CCC(=O)N(CCCN(C)C)CCC(=O)NCCC(=O)N(CCC(=O)N(CCCN(C)C)CCC(=O)NCCC(=O)N(CCC(=O)N(CCCN(C)C)CCC(=O)NCCC(=O)N(CCC(=O)N(CCCN(C)C)CCC(=O)N[C@@H](CCCCN)C(N)=O)CC(C)C)CC(C)C)CC(C)C)CC(C)C)CC(C)C)CC(C)C)CC(C)C)CC(C)C | > 512 |
| CC(=O)N(CCC(=O)N(CCC(=O)N(CCCCN)CCC(=O)N[C@@H](CCCCN)C(N)=O)CC(C)C)CC(C)C | > 512 |
| CC(=O)N(CCC(=O)N(CCC(=O)N(CCCCN)CCC(=O)N(CCC(=O)N(CCC(=O)N(CCCCN)CCC(=O)N(CCC(=O)N(CCC(=O)N(CCCCN)CCC(=O)N[C@@H](CCCCN)C(N)=O)CC(C)C)CC(C)C)CC(C)C)CC(C)C)CC(C)C)CC(C)C | > 512 |
| CC(=O)N(CCC(=O)N(CCC(=O)N(CCCN(C)C)CCC(=O)N(CCC(=O)N(CCC(=O)N(CCCN(C)C)CCC(=O)N(CCC(=O)N(CCC(=O)N(CCCN(C)C)CCC(=O)N(CCC(=O)N(CCC(=O)N(CCCN(C)C)CCC(=O)N[C@@H](CCCCN)C(N)=O)CC(C)C)Cc1ccccc1)CC(C)C)Cc1ccccc1)CC(C)C)Cc1ccccc1)CC(C)C)Cc1ccccc1 | 128 (≈ 65.1 µM) |
| CC(=O)NCCC(=O)N(CCC(=O)N(CCCN(C)C)CCC(=O)NCCC(=O)N(CCC(=O)N(CCCN(C)C)CCC(=O)NCCC(=O)N(CCC(=O)N(CCCN(C)C)CCC(=O)NCCC(=O)N(CCC(=O)N(CCCN(C)C)CCC(=O)NCCC(=O)N(CCC(=O)N(CCCN(C)C)CCC(=O)N[C@@H](CCCCN)C(N)=O)CC(C)C)CC(C)C)CC(C)C)CC(C)C)CC(C)C | > 512 |
| CC(=O)NCCC(=O)N(CCC(=O)N(CCN)CCC(=O)NCCC(=O)N(CCC(=O)N(CCN)CCC(=O)NCCC(=O)N(CCC(=O)N(CCN)CCC(=O)NCCC(=O)N(CCC(=O)N(CCN)CCC(=O)NCCC(=O)N(CCC(=O)N(CCN)CCC(=O)NCCC(=O)N(CCC(=O)N(CCN)CCC(=O)NCCC(=O)N(CCC(=O)N(CCN)CCC(=O)NCCC(=O)N(CCC(=O)N(CCN)CCC(=O)N[C@@H](CCCCN)C(N)=O)CC(C)C)CC(C)C)CC(C)C)CC(C)C)CC(C)C)CC(C)C)CC(C)C)CC(C)C | 256 (≈ 95.3 µM) |
| CC(=O)NCCC(=O)N(CCC(=O)N(CCCN(C)C)CCC(=O)NCCC(=O)N(CCC(=O)N(CCCN(C)C)CCC(=O)NCCC(=O)N(CCC(=O)N(CCCN(C)C)CCC(=O)NCCC(=O)N(CCC(=O)N(CCCN(C)C)CCC(=O)NCCC(=O)N(CCC(=O)N(CCCN(C)C)CCC(=O)NCCC(=O)N(CCC(=O)N(CCCN(C)C)CCC(=O)NCCC(=O)N(CCC(=O)N(CCCN(C)C)CCC(=O)N[C@@H](CCCCN)C(N)=O)CC(C)C)CC(C)C)CC(C)C)CC(C)C)CC(C)C)CC(C)C)CC(C)C | > 512 |

Second part, the compound after the results:

| MIC [µg/mL] | Structure (SMILES) |
| --- | --- |
| > 512 | CC(=O)NCCC(=O)N(CCC(=O)N(CCCCN)CCC(=O)NCCC(=O)N(CCC(=O)N(CCCCN)CCC(=O)N[C@@H](CCCCN)C(N)=O)CC(C)C)CC(C)C |
| 128 (≈ 44.8 µM) | CC(=O)N(CCC(=O)N(CCCN(C)C)CCC(=O)N(CCC(=O)N(CCC(=O)N(CCCN(C)C)CCC(=O)N(CCC(=O)N(CCC(=O)N(CCCN(C)C)CCC(=O)N(CCC(=O)N(CCC(=O)N(CCCN(C)C)CCC(=O)N(CCC(=O)N(CCC(=O)N(CCCN(C)C)CCC(=O)N(CCC(=O)N(CCC(=O)N(CCCN(C)C)CCC(=O)N(CCC(=O)N[C@@H](CCCCN)C(N)=O)CC(C)C)Cc1ccccc1)CC(C)C)Cc1ccccc1)CC(C)C)Cc1ccccc1)CC(C)C)Cc1ccccc1)CC(C)C)Cc1ccccc1)CC(C)C)Cc1ccccc1 |
| 128 (≈ 53.1 µM) | CC(=O)N(CCC(=O)N(CCCN(C)C)CCC(=O)N(CCC(=O)N(CCC(=O)N(CCCN(C)C)CCC(=O)N(CCC(=O)N(CCC(=O)N(CCCN(C)C)CCC(=O)N(CCC(=O)N(CCC(=O)N(CCCN(C)C)CCC(=O)N(CCC(=O)N(CCC(=O)N(CCCN(C)C)CCC(=O)N(CCC(=O)N[C@@H](CCCCN)C(N)=O)CC(C)C)Cc1ccccc1)CC(C)C)Cc1ccccc1)CC(C)C)Cc1ccccc1)CC(C)C)Cc1ccccc1)CC(C)C)Cc1ccccc1 |
| 256 (≈ 126 µM) | CC(=O)N(CCC(=O)N(CCC(=O)N(CCN)CCC(=O)N(CCC(=O)N(CCC(=O)N(CCN)CCC(=O)N(CCC(=O)N(CCC(=O)N(CCN)CCC(=O)N(CCC(=O)N(CCC(=O)N(CCN)CCC(=O)N(CCC(=O)N(CCC(=O)N(CCN)CCC(=O)N[C@@H](CCCCN)C(N)=O)CC(C)C)CC(C)C)CC(C)C)CC(C)C)CC(C)C)CC(C)C)CC(C)C)CC(C)C)CC(C)C)CC(C)C |
| 512 (≈ 337 µM) | CC(=O)N(CCC(=O)N(CCC(=O)N(CCCN(C)C)CCC(=O)N(CCC(=O)N(CCC(=O)N(CCCN(C)C)CCC(=O)N(CCC(=O)N(CCC(=O)N(CCCN(C)C)CCC(=O)N[C@@H](CCCCN)C(N)=O)CC(C)C)Cc1ccccc1)CC(C)C)Cc1ccccc1)CC(C)C)Cc1ccccc1 |
| 256 (≈ 146 µM) | CC(=O)NCCC(=O)N(CCC(=O)N(CCN)CCC(=O)NCCC(=O)N(CCC(=O)N(CCN)CCC(=O)NCCC(=O)N(CCC(=O)N(CCN)CCC(=O)NCCC(=O)N(CCC(=O)N(CCN)CCC(=O)NCCC(=O)N(CCC(=O)N(CCN)CCC(=O)N[C@@H](CCCCN)C(N)=O)CC(C)C)CC(C)C)CC(C)C)CC(C)C)CC(C)C |
| > 512 | CC(=O)N(CCC(=O)N(CCC(=O)N(CCCCN)CCC(=O)N(CCC(=O)N(CCC(=O)N(CCCCN)CCC(=O)N[C@@H](CCCCN)C(N)=O)CC(C)C)CC(C)C)CC(C)C)CC(C)C |
| > 512 | CC(=O)N(CCC(=O)N(CCC(=O)N(CCN)CCC(=O)N(CCC(=O)N(CCC(=O)N(CCN)CCC(=O)N(CCC(=O)N(CCC(=O)N(CCN)CCC(=O)N[C@@H](CCCCN)C(N)=O)CC(C)C)CC(C)C)CC(C)C)CC(C)C)CC(C)C)CC(C)C |
| 512 (≈ 424 µM) | CC(=O)NCCC(=O)N(CCC(=O)N(CCCCN)CCC(=O)NCCC(=O)N(CCC(=O)N(CCCCN)CCC(=O)NCCC(=O)N(CCC(=O)N(CCCCN)CCC(=O)N[C@@H](CCCCN)C(N)=O)CC(C)C)CC(C)C)CC(C)C |
| 128 (≈ 53.1 µM) | CC(=O)N(CCC(=O)N(CCC(=O)N(CCCN(C)C)CCC(=O)N(CCC(=O)N(CCC(=O)N(CCCN(C)C)CCC(=O)N(CCC(=O)N(CCC(=O)N(CCCN(C)C)CCC(=O)N(CCC(=O)N(CCC(=O)N(CCCN(C)C)CCC(=O)N(CCC(=O)N(CCC(=O)N(CCCN(C)C)CCC(=O)N[C@@H](CCCCN)C(N)=O)CC(C)C)Cc1ccccc1)CC(C)C)Cc1ccccc1)CC(C)C)Cc1ccccc1)CC(C)C)Cc1ccccc1)CC(C)C)Cc1ccccc1 |

Reference: ChEMBL document CHEMBL1139655, “Antimicrobial beta-peptoids by a block synthesis approach” (2006)
